Source: ChEMBL document CHEMBL3352265, “Potentially bioactive organotin(IV) compounds: synthesis, characterization, in vitro bioactivities and interaction with SS-DNA” (Eur J Med Chem, 2014)
Converted amounts (≈) assume the structure as drawn. The source made the active and inactive calls. The calls are words filed in the database; no cut-off is given here.

Tests used:
Leishmania major = experiment: Antileishmanial activity against Leishmania major kwh 23 after 72 hrs using neobar counting by microscopy; type: functional, organism-based; details: kwh 23, 72 h
Summary of the method: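 Leishmania major promastigotes grown 7 days at 24 °C in medium 199 with 10% FBS. Samples as 10,000 ppm DMSO stocks, added to reach 200 ppm in the first row and serially diluted in 96-well plates, DMSO kept <5%. DMSO negative and amphotericin B positive controls. Incubated 72 h at 24 °C. Mortality counted in a counting chamber by light microscopy. Run 3 times. IC50 is the concentration giving 50% parasite reduction.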

Aspergillus flavus [1] = experiment: Antifungal activity against Aspergillus flavus FCBP 0064 at 40 mg/mL after 7 days by disc diffusion method; type: functional
Summary of the method: (§1)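 Disc diffusion on SDA. Fungi cultured at 28 °C for 24 h. 4 mm discs received compound at 40 mg/mL stock in DMSO. DMSO served as negative control, terbinafine as positive control. Plates incubated at 28 °C for 7 days. Growth diameter (mm) measured and inhibition calculated against the negative control. MIC taken as the lowest concentration with no growth.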

Escherichia coli [2] = experiment: Induction of Escherichia coli pBR322 DNA damage assessed as open circular form at 1000 ug/ml after 60 mins by gel electrophoresis
Mucor [3] = experiment: Antifungal activity against Mucor FCBP 0400 at 40 mg/mL by disc diffusion method; type: functional, organism-based; summary of the method: as §1
Aspergillus fumigatus [4] = experiment: Antifungal activity against Aspergillus fumigatus FCBP 66 after 7 days by disc diffusion method; type: functional, organism-based; summary of the method: as §1
[5] = test system: Agrobacterium tumefaciens; experiment: Antitumor activity against Agrobacterium tumefaciens -induced tumor at 1000 ug/ml after 21 days by potato disc bioassay technique; type: functional
Summary of the method: (§2)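 Potato disc assay with 48 h culture of A. tumefaciens At-10. Inoculum contained compound at […]. Red-skinned potatoes sterilized in 0.1% HgCl2; 8 mm × 4 mm discs placed ten per 1.5% agar plate, […] each. Incubated at 28 °C in the dark for 21 days, in triplicate. Discs stained with Lugol's and tumors counted. Percent inhibition calculated against the negative control.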

Salmonella typhimurium [6] = experiment: Antibacterial activity against Salmonella typhimurium ATCC 14028 at 40 mg/mL after 24 hrs by disc diffusion method; type: functional; details: Salmonella enterica subsp. enterica serovar Typhimurium
Summary of the method: (§3)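 Disc diffusion. Strains grown in nutrient broth at 37 °C for 24 h. 1% culture (about 10^6 CFU/mL) mixed into nutrient agar at 45 °C and poured. 4 mm paper discs received compound at 40 mg/mL stock in DMSO; final concentrations tested were […]. DMSO served as negative control, roxithromycin and cefixime as positive controls. Triplicate plates incubated at 37 °C for 24 h. Complete-inhibition zone diameter (mm) recorded as the mean of 3.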

Staphylococcus aureus [7] = experiment: Antibacterial activity against Staphylococcus aureus ATCC 6538 after 18 hrs by microdilution method; type: functional
Summary of the method: (§4)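 Broth microdilution. Twofold dilutions in culture broth at […]. Each well inoculated with bacterial suspension (10^8 CFU/mL, about 10^5 CFU/well). Sterility control and growth control (broth plus DMSO) included. Incubated at 36 °C for 18 h, in triplicate. MIC taken as the lowest concentration inhibiting growth, given in micrograms per mL.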

[8] = test system: Bordetella bronchiseptica; experiment: Antibacterial activity against Bordetella bronchiseptica ATCC 4617 after 18 hrs by microdilution method; type: functional; summary of the method: as §4
Klebsiella aerogenes [9] = experiment: Antibacterial activity against Enterobacter aerogenes ATCC 13048 after 18 hrs by microdilution method; type: functional, organism-based; summary of the method: as §4
[10] = test system: Agrobacterium tumefaciens; experiment: Antitumor activity against Agrobacterium tumefaciens -induced tumor at 10 ug/ml after 21 days by potato disc bioassay technique; type: functional; summary of the method: as §2
Salmonella typhimurium [11] = experiment: Antibacterial activity against Salmonella typhimurium ATCC 14028 after 18 hrs by microdilution method; type: functional; details: Salmonella enterica subsp. enterica serovar Typhimurium; summary of the method: as §4
[12] = test system: Agrobacterium tumefaciens; experiment: Antitumor activity against Agrobacterium tumefaciens -induced tumor at 100 ug/ml after 21 days by potato disc bioassay technique; type: functional; summary of the method: as §2
[13] = test system: Bordetella bronchiseptica; experiment: Antibacterial activity against Bordetella bronchiseptica ATCC 4617 at 40 mg/mL after 24 hrs by disc diffusion method; type: functional; summary of the method: as §3
Klebsiella aerogenes [14] = experiment: Antibacterial activity against Enterobacter aerogenes ATCC 13048 at 40 mg/mL after 24 hrs by disc diffusion method; type: functional; summary of the method: as §3
Bacillus spizizenii [15] = experiment: Antibacterial activity against Bacillus subtilis ATCC 6633 at 40 mg/mL after 24 hrs by disc diffusion method; type: functional; summary of the method: as §3
Aspergillus niger [16] = experiment: Antifungal activity against Aspergillus niger FCBP 0198 after 7 days by disc diffusion method; type: functional, organism-based; summary of the method: as §1
Bacillus spizizenii [17] = experiment: Antibacterial activity against Bacillus subtilis ATCC 6633 after 18 hrs by microdilution method; type: functional; summary of the method: as §4
Staphylococcus aureus [18] = experiment: Antibacterial activity against Staphylococcus aureus ATCC 6538 at 40 mg/mL after 24 hrs by disc diffusion method; type: functional; summary of the method: as §3
Mucor [19] = experiment: Antifungal activity against Mucor FCBP 0400 at 40 mg/mL after 7 days by disc diffusion method; type: functional; summary of the method: as §1
Escherichia coli [20] = experiment: Induction of Escherichia coli pBR322 DNA damage assessed as open circular form at 10 ug/ml after 60 mins by gel electrophoresis
Escherichia coli [21] = experiment: Antibacterial activity against Escherichia coli ATCC 15224 at 40 mg/mL after 24 hrs by disc diffusion method; type: functional; summary of the method: as §3
Aspergillus fumigatus [22] = experiment: Antifungal activity against Aspergillus fumigatus FCBP 66 at 40 mg/mL after 7 days by disc diffusion method; type: functional; summary of the method: as §1
Artemia salina = experiment: Cytotoxicity in brine shrimp assessed as mortality after 24 hrs; type: functional
Aspergillus flavus [23] = experiment: Antifungal activity against Aspergillus flavus FCBP 0064 after 7 days by disc diffusion method; type: functional, organism-based; summary of the method: as §1
Escherichia coli [24] = experiment: Antibacterial activity against Escherichia coli ATCC 15224 after 18 hrs by microdilution method; type: functional; summary of the method: as §4
Escherichia coli [25] = experiment: Induction of Escherichia coli pBR322 DNA damage assessed as open circular form at 1 ug/ml after 60 mins by gel electrophoresis
Aspergillus niger [26] = experiment: Antifungal activity against Aspergillus niger FCBP 0198 at 40 mg/mL after 7 days by disc diffusion method; type: functional; summary of the method: as §1
Escherichia coli [27] = experiment: Induction of Escherichia coli pBR322 DNA damage assessed as open circular form at 100 ug/ml after 60 mins by gel electrophoresis

Compound	inhibition zone (IZ) (Aspergillus flavus [1]) [mm]	Activity (Escherichia coli [2])	MIC (Mucor [3]) [µg/mL]	MIC (Aspergillus fumigatus [4]) [µg/mL]	Activity [5] [%]	inhibition zone (IZ) (Salmonella typhimurium [6]) [mm]	Activity [10] [%]	MIC (Salmonella typhimurium [11]) [µg/mL]	Activity [12] [%]	inhibition zone (IZ) [13] [mm]	inhibition zone (IZ) (Klebsiella aerogenes [14]) [mm]	inhibition zone (IZ) (Bacillus spizizenii [15]) [mm]	MIC (Aspergillus niger [16]) [µg/mL]	inhibition zone (IZ) (Staphylococcus aureus [18]) [mm]	inhibition zone (IZ) (Mucor [19]) [mm]	Activity (Escherichia coli [20])	inhibition zone (IZ) (Escherichia coli [21]) [mm]	LD50 (Artemia salina) [µg/mL]	MIC (Aspergillus flavus [23]) [µg/mL]	MIC (Escherichia coli [24]) [µg/mL]	other results
C[C@@H]1[C@H](O)[C@@H](C)/C=C/C=C/C=C/C=C/C=C/C=C/C=C/[C@H](O[C@@H]2O[C@H](C)[C@@H](O)[C@H](N)[C@@H]2O)C[C@@H]2O[C@](O)(C[C@@H](O)C[C@@H](O)[C@H](O)CC[C@@H](O)C[C@@H](O)CC(=O)O[C@H]1C)C[C@H](O)[C@H]2C(=O)O [AMPHOTERICIN B]																					IC50 (Leishmania major): 0.56 µg/mL (≈ 0.606 µM)
Di-tert-butylstannanediyl bis[4-(2-methoxyphenylamino)-4-oxobutanoate]	20	Active	100	100	92.4	26	53.4	6.25	71.5	30	40	40	100	17	14	Active	24	3.11	100	12.5	MIC (Staphylococcus aureus [7]): 12.5 µg/mL; MIC [8]: 12.5 µg/mL; MIC (Klebsiella aerogenes [9]): 6.25 µg/mL; MIC (Bacillus spizizenii [17]): 12.5 µg/mL; inhibition zone (IZ) (Aspergillus fumigatus [22]): 18 mm; Activity (Escherichia coli [25]): Active; inhibition zone (IZ) (Aspergillus niger [26]): 24 mm; Activity (Escherichia coli [27]): Active
N-[(2-methoxyphenyl)]-4-oxo-4-[(tribenzylstannyl)oxy]butanamide	12	Active	200	150	76.1	15	20.3	200	62	13	13	13	150	17	12	Active	16	0.793	200	50	MIC (Staphylococcus aureus [7]): 100 µg/mL; MIC [8]: 100 µg/mL; MIC (Klebsiella aerogenes [9]): 150 µg/mL; MIC (Bacillus spizizenii [17]): 200 µg/mL; inhibition zone (IZ) (Aspergillus fumigatus [22]): 15 mm; Activity (Escherichia coli [25]): Active; inhibition zone (IZ) (Aspergillus niger [26]): 15 mm; Activity (Escherichia coli [27]): Active
N-[(2-methoxyphenyl)]-4-oxo-4-[(tributylstannyl)oxy]butanamide	32	inactive	3.12	3.12	87.8	0	52.3	100	72.4	12	18	19	1.56	12	20	inactive	0	0.433	3.12	150	MIC (Staphylococcus aureus [7]): 150 µg/mL; MIC [8]: 100 µg/mL; MIC (Klebsiella aerogenes [9]): 100 µg/mL; MIC (Bacillus spizizenii [17]): 50 µg/mL; inhibition zone (IZ) (Aspergillus fumigatus [22]): 32 mm; Activity (Escherichia coli [25]): inactive; inhibition zone (IZ) (Aspergillus niger [26]): 40 mm; Activity (Escherichia coli [27]): inactive
N-[(2-methoxyphenyl)]-4-oxo-4-[(tricyclohexylstannyl)oxy]butanamide	18	inactive	150	150	80.9	8	36.5	200	57.4	0	0	0	200	0	18	inactive	9	0.493	150	200	inhibition zone (IZ) (Aspergillus fumigatus [22]): 16 mm; Activity (Escherichia coli [25]): inactive; inhibition zone (IZ) (Aspergillus niger [26]): 0 mm; Activity (Escherichia coli [27]): inactive
N-[(2-methoxyphenyl)]-4-oxo-4-[(triethylstannyl)oxy]butanamide	46	Active	0.78	0.78	84.1	26	48.3	6.25	70.3	38	22	36	0.78	28	34	Active	34	0.881	0.78	6.25	MIC (Staphylococcus aureus [7]): 50 µg/mL; MIC [8]: 6.25 µg/mL; MIC (Klebsiella aerogenes [9]): 6.25 µg/mL; MIC (Bacillus spizizenii [17]): 6.25 µg/mL; Activity (Escherichia coli [25]): Active; inhibition zone (IZ) (Aspergillus niger [26]): 48 mm; Activity (Escherichia coli [27]): Active
N-[(2-methoxyphenyl)]-4-oxo-4-[(trimethylstannyl)oxy]butanamide	28	Active	50	50	69.9	23	30.2	25	54.8	26	20	27	12.5	25	24	Active	26	1.09	50	25	MIC (Staphylococcus aureus [7]): 50 µg/mL; MIC [8]: 12.5 µg/mL; MIC (Klebsiella aerogenes [9]): 50 µg/mL; MIC (Bacillus spizizenii [17]): 25 µg/mL; inhibition zone (IZ) (Aspergillus fumigatus [22]): 22 mm; Activity (Escherichia coli [25]): Active; inhibition zone (IZ) (Aspergillus niger [26]): 28 mm; Activity (Escherichia coli [27]): Active
